Here are results for 38 variants from the RNAGym collection of RNA variant scans (doi:10.1038/nmeth.2970).

The term Kd denotes the free concentration of one partner at which half of the binding sites on the other are occupied at equilibrium, for simple one-to-one binding.

B1: NELF-E aptamer (parent)
chain: CCCAACGACUGCCGAGCGAGAUUACGCUUGAGCGCCCCACUGAGGAUGCCCACGGGCGAUUGGGGCACGG

The variants in the data set derive from B1. The experiment in a line: HiTS-RAP. Particulars: with NELF-E (Drosophila). The method in brief:
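Aptamer DNA templates bearing a T7 promoter and a ter site were sequenced on an Illumina GAIIx flowcell. T7 RNA polymerase then transcribed them in situ, and GST-Tus halted transcription over 30 minutes at 37°C. After a 30-minute room-temperature equilibration with NELF-E-mOrange at 0.064 to 1000 nM in HEPES binding buffer, clusters were imaged, using only the first binding curve. Intensities normalised to sequencing intensity were averaged per sequence and fitted with weighted Hill fits to give Kd, retaining only fits whose variance stayed under 1,000,000.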
As to CCCAAUGACUGCCGAGCGAGAUUACGCUUGAGCGCCCCACAGAGGAUGCCCACGGGCGAUUGGGGCACGG [C6U U41A], the Kd was 82.3 nM.

Regarding CCCAAUGACUGCCGAGCGAGAUUACGCUUGAGCGCCCCACGGAGGAUGCCCACGGGCGAUUGGGGCACGG [C6U U41G], the Kd is 5.16 nM.

Take CCCAAUGACUGCCGAGCGAGAUUACGCUUGAGCGCCCCACCGAGGAUGCCCACGGGCGAUUGGGGCACGG [C6U U41C]: the Kd was 81.8 nM.

For CCCAAUGAUUGCCGAGCGAGAUUACGCUUGAGCGCCCCACUGAGGAUGCCCACGGGCGAUUGGGGCACGG [C6U C9U], the Kd was 5.38 nM.

As to CCCAAUGAGUGCCGAGCGAGAUUACGCUUGAGCGCCCCACUGAGGAUGCCCACGGGCGAUUGGGGCACGG [C6U C9G], the Kd stood at 6.57 nM.

With CCCAAUGACUGCCGAGCGAGAUUACGCUUGAGCGCCCCACUAAGGAUGCCCACGGGCGAUUGGGGCACGG [C6U G42A], the Kd was 52.7 nM.

For the variant CCCAACAACUGGCGAGCGAGAUUACGCUUGAGCGCCCCACUGAGGAUGCCCACGGGCGAUUGGGGCACGG [G7A C12G], the Kd amounted to 6.93 nM.

CCCAAUGACUGCCGAUCGAGAUUACGCUUGAGCGCCCCACUGAGGAUGCCCACGGGCGAUUGGGGCACGG [C6U G16U]: the Kd stood at 6.67 nM.

On to CCCAAUGACUGCCGAGCGAGAUUGCGCUUGAGCGCCCCACUGAGGAUGCCCACGGGCGAUUGGGGCACGG [C6U A24G], for which the Kd turned out to be 5.94 nM.

Consider CCCAAUGACUGCCGAGCGAUAUUACGCUUGAGCGCCCCACUGAGGAUGCCCACGGGCGAUUGGGGCACGG [C6U G20U], for which the Kd turned out to be 8.79 nM.

As to CCCAAUGACUGCCGAGCGAGAUGACGCUUGAGCGCCCCACUGAGGAUGCCCACGGGCGAUUGGGGCACGG [C6U U23G], the Kd was determined as 6.14 nM.

Turning to CCCAAUGACUGCCGAGCGGGAUUACGCUUGAGCGCCCCACUGAGGAUGCCCACGGGCGAUUGGGGCACGG [C6U A19G], the Kd is 6.06 nM.

With CCCAACAACUGCCGAGCGAGAUUGCGCUUGAGCGCCCCACUGAGGAUGCCCACGGGCGAUUGGGGCACGG [G7A A24G], the Kd came to 6.73 nM.

Regarding CCCAACAACUGCCGAGCGAGAUUACGCUUGAGCGCCCCACUGAGGAUGCCCACGGGCGAUUGGGGCACGG [G7A], the Kd was 5.61 nM.

CCCAACCACUGCCGAGCGAGAUUACGCUUGAGCGCCCCACUGAGGAUGCCCACGGGCGAUUGGGGCACGG [G7C]: the Kd amounted to 6.43 nM.

In the case of CCCAACUACUGCCGAGCGAGAUUACGCUUGAGCGCCCCACUGAGGAUGCCCACGGGCGAUUGGGGCACGG [G7U], the Kd came out at 5.55 nM.

CCCAACAACUGCCGAGCGAGAGUACGCUUGAGCGCCCCACUGAGGAUGCCCACGGGCGAUUGGGGCACGG [G7A U22G]: the Kd was found to be 7 nM.

With CCCAACAGCUGCCGAGCGAGAUUACGCUUGAGCGCCCCACUGAGGAUGCCCACGGGCGAUUGGGGCACGG [G7A A8G], the Kd stood at 6.39 nM.

Turning to CCCAACACCUGCCGAGCGAGAUUACGCUUGAGCGCCCCACUGAGGAUGCCCACGGGCGAUUGGGGCACGG [G7A A8C], the Kd is 5.87 nM.

Regarding CCCAACAUCUGCCGAGCGAGAUUACGCUUGAGCGCCCCACUGAGGAUGCCCACGGGCGAUUGGGGCACGG [G7A A8U], the Kd turned out to be 8.46 nM.

On to CCCAAUGGCUGCCGAGCGAGAUUACGCUUGAGCGCCCCACUGAGGAUGCCCACGGGCGAUUGGGGCACGG [C6U A8G], for which the Kd stood at 6.02 nM.

CCCAAUGUCUGCCGAGCGAGAUUACGCUUGAGCGCCCCACUGAGGAUGCCCACGGGCGAUUGGGGCACGG [C6U A8U]: the Kd stood at 7.13 nM.

For the variant CCCAACUACUGCCGUGCGAGAUUACGCUUGAGCGCCCCACUGAGGAUGCCCACGGGCGAUUGGGGCACGG [G7U A15U], the Kd worked out at 6 nM.

For CCCAACUACUGCCGGGCGAGAUUACGCUUGAGCGCCCCACUGAGGAUGCCCACGGGCGAUUGGGGCACGG [G7U A15G], the Kd was found to be 5.56 nM.

On to CCCAACCACGGCCGAGCGAGAUUACGCUUGAGCGCCCCACUGAGGAUGCCCACGGGCGAUUGGGGCACGG [G7C U10G], for which the Kd amounted to 6.28 nM.

CCCAACAACGGCCGAGCGAGAUUACGCUUGAGCGCCCCACUGAGGAUGCCCACGGGCGAUUGGGGCACGG [G7A U10G]: the Kd amounted to 5.66 nM.

For the variant CCCAACAAGUGCCGAGCGAGAUUACGCUUGAGCGCCCCACUGAGGAUGCCCACGGGCGAUUGGGGCACGG [G7A C9G], the Kd was 5.55 nM.

On to CCCAAUGACUGCCGAGCGAGGUUACGCUUGAGCGCCCCACUGAGGAUGCCCACGGGCGAUUGGGGCACGG [C6U A21G], for which the Kd is 7.12 nM.

With CCCAAUGACUGCUGAGCGAGAUUACGCUUGAGCGCCCCACUGAGGAUGCCCACGGGCGAUUGGGGCACGG [C6U C13U], the Kd came to 5.09 nM.

Regarding CCCAAUGACUGCGGAGCGAGAUUACGCUUGAGCGCCCCACUGAGGAUGCCCACGGGCGAUUGGGGCACGG [C6U C13G], the Kd turned out to be 5.6 nM.

On to CCCAAGGACUGCCGAGCGAGAUUACGCUUGAGCGCCCCACUGAGGAUGCCCACGGGCGAUGGGGGCACGG [C6G U61G], for which the Kd came out at 7 nM.

Consider CCCAAGGACUGCCGAGCGAGAUUACGCUUGAGCGCCCCACUGAGGAUGCCCACGGGCGAUCGGGGCACGG [C6G U61C], for which the Kd amounted to 74.8 nM.

In the case of CCCAAGGACUGCCGAGCGAGAUUACGCUUGAGCGCCCCACUGAGGAUGCCCACGGGCGAUAGGGGCACGG [C6G U61A], the dissociation constant (Kd) turned out to be 38.7 nM.

As for CCCAAUGACUGCCGAGCGAGAUUACGCUUGAGCGCCCCACUGAGGAUGCCCACGGUCGAUUGGGGCACGG [C6U G56U], the Kd amounted to 6.57 nM.

On to CCCAAUGACUGGCGAGCGAGAUUACGCUUGAGCGCCCCACUGAGGAUGCCCACGGGCGAUUGGGGCACGG [C6U C12G], for which the Kd turned out to be 5.7 nM.

CCCAAUGACUGUCGAGCGAGAUUACGCUUGAGCGCCCCACUGAGGAUGCCCACGGGCGAUUGGGGCACGG [C6U C12U]: the Kd was determined as 6.16 nM.

With CCCAAUGACUGCCGAGCGAGAUUACGCUUGAGCGCCCCACUGAGGAUGCCCUCGGGCGAUUGGGGCACGG [C6U A52U], the Kd turned out to be 23.1 nM.

Take CCCAACCACUUCCGAGCGAGAUUACGCUUGAGCGCCCCACUGAGGAUGCCCACGGGCGAUUGGGGCACGG [G7C G11U]: the Kd was determined as 7.68 nM.
